Consider four compounds from PMC9284555 (Journal of Agricultural and Food Chemistry, 2022).

Data set [1] is classed as in vivo, human. The settings on record: for relative intensity (EGCG = 1): LC-MS intensity in human plasma after ingestion of catechin-rich tea; for AUC0–6h / T1/2 / Tmax: human plasma, oral catechin-rich beverage (135 mg EGCG), mean ± SD, n = 10. Put shortly:
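Ten healthy fasted men drank 350 mL of a beverage with 615 mg catechins (135 mg EGCG). Plasma was taken at 0.5–6 h, acid/ascorbate/EDTA-stabilised and stored at −80 °C. Samples went through solid-phase extraction with an ethyl gallate internal standard. Analytes were identified and quantified by Orbitrap LC–MS (calibration 1–500 ng/mL). Parameters came from noncompartmental analysis; mean ± SD.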

Data set [2] deals with SULT1A1. Conditions: inhibition of SULT1A1; cited from earlier work.
In data set [3] the test system is SULT1A3. Conditions: inhibition of SULT1A3; cited from earlier work.
Data set [4] deals with COMT. The settings on record: inhibition of COMT; cited from earlier work.

Take “(E)GCG-dimethyl-sulfate [(E)GCG-diMe-sulfate]”: the “relative intensity (EGCG = 1)” value in data set [1] amounted to 0.54.

As to `O=C(O[C@@H]1Cc2c(O)cc(O)cc2O[C@@H]1c1cc(O)c(O)c(O)c1)c1cc(O)c(OS(=O)(=O)O)c(O)c1` [EGCG-4″-sulfate], in data set [1], the “relative intensity (EGCG = 1)” value stood at 0.76, the “AUC0–6h” value turned out to be 715.2 ± 127.1 nmol·h·L^–1, the T1/2 was 3.9 ± 1.5 h and the time of peak concentration (Tmax) stood at 2.5 ± 0.60 h.

Regarding `O=C(O[C@@H]1Cc2c(O)cc(O)cc2O[C@@H]1c1cc(O)c(O)c(O)c1)c1cc(O)c(O[C@@H]2O[C@H](C(=O)O)[C@@H](O)[C@H](O)[C@H]2O)c(O)c1` [EGCG-4″-glucuronide], in data set [1], the “relative intensity (EGCG = 1)” value stood at 0.39, the “AUC0–6h” value is on record as 198.9 ± 23.8 nmol·h·L^–1, the T1/2 turned out to be 1.5 ± 0.64 h and the Tmax is 1.3 ± 0.26 h.

As to `O=c1c(O)c(-c2ccc(O)c(O)c2)oc2cc(O)cc(O)c12` [quercetin], the IC50 is 0.41 to 13 µM in data set [2], 7 µM in data set [3] and 0.9 to 8.5 µM in data set [4].

As usually defined, the Tmax is the time from dosing to the highest level. Broadly, the IC50 is the point on the concentration scale where inhibition reaches its midpoint.
